# High-throughput results (PubChem BioAssay)
# Hits are enriched below; roughly 3.1% of the tested compounds scored in any of these assays.
# Calb FLC = C. albicans growth modulation with fluconazole; 300,000 compounds, 0.57% hits; growth inhibition, % (test concentration not listed); C. albicans CaCi-2 (fluconazole-resistant clinical isolate) + fluconazole, Alamar Blue growth, 48 h;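 active = growth inhibition above about 58% in most replicates, limit read from the data, passing the limit was not always enough; inconclusive = exactly half the replicates above a set limit; inactive = most replicates below a set limit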;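 also: all wells also contain fluconazole at 8 µg/ml as a sub-toxic cotreatment; 0% = median of DMSO wells and 100% = median of geldanamycin control wells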
# CSC inhib = blocks cancer stem cells | cancer stem cell-like cells viability, luminescence | inhibition, % at 7.5 µM | 300,000 compounds, 1.1% hits; in the data active = inhibition above about 75%; inconclusive = no clear call, values can overlap the other calls; tested in HMLE shEcad cells
# Beta apoptosis = beta cell apoptosis inhibition. INS-1E cytokine-induced death, ATP luminescence, 48 h; percent of positive-control rescue, neutral wells zero. protection from apoptosis, % (concentration not given with the values). 300,000 compounds, 0.8% hits. AID 435005;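 active = Every replicate reaches about 75%, or at least half do and their mean reaches it too, limit read from the data; inconclusive = At least half of replicates reach the limit but their mean does not; inactive = Under half of replicates reach the limit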;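 also: 0% = cytokine-treated negative control wells and 100% = positive control rescue; higher means more ATP so stronger rescue from cytokine killing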
# T cruzi repl = T. cruzi replication inhibition; inhibition, % (test concentration not listed); T. cruzi beta-gal in NIH3T3, luminescence, 90 h; 300,000 compounds, 1.4% hits; AID 1885;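 active = mean inhibition across valid replicates above about 55%, limit read from the data; inconclusive = mean below that limit but half or more replicates reach it; inactive = mean below it, under half of replicates reach it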;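 also: signal also drops with host cell toxicity which is not excluded here; 0% = plate median of DMSO wells and 100% = zero luminescence signal; higher percent means less beta-gal luminescence so fewer parasites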
#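 System – NIH/3T3 host cells with β-galactosidase reporter T. cruzi · Doses – single 50 nL compound addition per well in DMSO · Reagent – 5000 T. cruzi trypomastigotes/well · Medium – Low-serum DMEM with 2% FBS · Timing – ≥90 h infection period, 3 h prior cell attachment · Evaluation – parasite load inhibition, % · Technique – GalScreen luminescence, 60 min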
# HIF act = HIF pathway transcriptional activation. U2OS HRE-luciferase reporter, luminescence; normalized: DMSO 0%, desferrioxamine 100%. activation, % at 7.5 µM (by protocol). 300,000 compounds, 0.32% hits;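 active = mean activation of at least 10% of the iron chelator positive control signal, with at least half of replicates also reaching 10%; inconclusive = mean and replicate majority disagree about reaching 10%; inactive = mean and most replicates under 10%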
# PolyA inh = yeast polyadenylation inhibition; S. cerevisiae SKY197-pL101 polyadenylation reporter, beta-gal luminescence; efflux-impaired pdr1/pdr3 knockout yeast; score 100 = 6 SD above DMSO; activity score, % at 12 µM; 300,000 compounds, 0.02% hits; AID 1875;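 active = lowest replicate activity score at least 50, where 100 means six control SD above control mean; inconclusive = lowest score under 50 but half or more replicates reach 50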;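 also: yeast exposed to compound for 9 h at 30 °C; higher score means more reporter readthrough which indicates perturbed polyadenylation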
# Numbers without * were called inactive; ? = inconclusive; · = no result given.
SMILES,Calb FLC,CSC inhib,Beta apoptosis,T cruzi repl,HIF act,PolyA inh
C[C@H](CO)N1C[C@H](C)[C@H](CN(C)Cc2ccc(-c3ccccc3)cc2)Oc2ccc(NS(=O)(=O)c3ccccc3)cc2CC1=O,·,97.5*,-5.1,·,·,·
O=C1c2ccccc2C(=O)N1CCCc1c[nH]c2ccc(Cl)cc12,11.5,22.2,5.1,25.2,-0.1,-26.8
COC(=O)c1ccc(SCc2cnc(Cl)s2)cc1,-22.1,-0.3,-14.5,-8.7,2.2,-4.8
CC(C)c1ccc(O)c(NC(=O)c2cccnc2)c1,3.4,-5.3,-1.0,-20.9,-0.2,4.8
CC1CC(C)(C)Nc2ccc(N=O)cc21 (stereo not drawn),14.4,·,·,97.8*,-6.8,-44.3
Cc1cccc(N/N=C/c2ccncc2)c1,-1.3,16.0,-2.3,-9.7,1.9,12.6
CN(C)CCN=Cc1c(O)n(Cc2ccc3c(c2)OCO3)c(=O)c2ccccc12,0.2,-5.8,-0.2,46.1,-0.4,-5.7
CN(N)c1nc(-c2ccccc2)cc(-c2ccccc2)n1,8.0,18.5,6.2,-5.3,-2.7,-26.1
CN1C(c2ccccc2)CCOS1(=O)=O (stereo not drawn),4.8,4.8,-3.7,-7.6,1.0,-7.4
O=C(CCNC(=O)c1ccccc1Cl)Nc1nnc(C2CC2)s1,9.1,-7.2,-6.5,-1.6,0.1,14.3
Cc1[nH]c2ccccc2c1/C=N/NC(=O)C1CC1(c1ccccc1)c1ccccc1 (stereo not drawn),-9.1,115.7*,25.5,33.0,0.1,12.9
Cc1nn(C)cc1/C=N/NC(=O)Cn1cncn1,-3.3,-5.2,·,1.4,-0.3,8.0
Cc1cc(C)c(NS(=O)(=O)c2cccc3cccnc23)c(C)c1,73.3*,-4.1,0.5,-0.8,0.1,-4.0
O=C(NCc1cccnc1)c1ccc(-c2cccc(Cl)c2Cl)o1,61.2*,0.3,0.3,57.9*,0.1,-4.5
c1ccc(C(c2ccccc2)c2noc(CN3CCN(C4CCCC4)CC3)n2)cc1,3.8,34.6,-3.9,43.4,-0.4,2.5
CC(C)c1onc(C(=O)N2CCN(C(c3ccccc3)c3ccccc3)CC2)c1[N+](=O)[O-],11.3,49.4,-2.3,57.5*,0.3,-7.5
O=C(NCCCN1CCOCC1)c1cc(-c2cccs2)on1,-10.9,2.7,17.4,10.0,20.5*,28.2
Cc1ccc(CNC(=O)CC2(CC3=NS(=O)(=O)c4ccccc4N3)CCCC2)cc1,-10.7,-7.0,6.5,4.9,-0.4,-6.1
O=C(CSc1ccc(-c2ccccn2)nn1)NCc1ccc(Cl)cc1,-8.7,8.9,-5.8,?,0.0,4.6
COc1ccc(C2=CSC3=NNC4(CCCCC4)NN23)cc1,111.9*,-0.5,-5.1,-2.1,3.6,-3.2
Cc1cc(NC(=O)CSC2=NS(=O)(=O)c3ccccc3N2)no1,-9.7,-7.5,-7.3,-2.8,-0.3,-11.6
O=C(N/N=C/c1ccc(OCc2ccccc2)cc1)c1cccs1,0.3,9.9,-1.5,4.5,1.4,-6.2
COc1ccc(N=C2C(=O)N3CCCc4cccc2c43)cc1,-16.7,34.4,6.2,-20.3,391.6*,-15.6
CCc1nc(Nc2ccccc2F)c2oc3ccccc3c2n1,5.6,25.2,3.7,-6.5,1.2,-35.1
CCCN(CCC)CCCNC(=S)Nc1ccc2nc(N3CCCC3)cc(C)c2c1,23.7,0.6,12.3,59.4*,0.9,2.7
SMILES,Calb FLC,CSC inhib,Beta apoptosis,T cruzi repl,HIF act,PolyA inh
Cc1ccc(-n2ncc(Br)c(Br)c2=O)cc1,96.6*,·,·,74.6*,-7.3,-41.0
S=c1[nH]nc(C2CCCCC2)n1/N=C/c1ccc(Br)s1,89.6*,5.2,3.5,9.4,-0.1,-5.5
CC(=O)OC1CCC2C3CCC4=CC(=O)CCC4(C)C3CCC2(C)[C@]1(C)O (stereo partly drawn),-11.1,-5.2,21.4,-0.2,0.9,12.0
O=C(N/N=C/c1ccc([N+](=O)[O-])o1)c1cn(-c2ccccc2)nc1-c1ccccc1,10.0,6.1,18.8,59.9*,0.4,-6.9
CCC(C)c1ccc(O)c(NC(=S)NC(=O)c2cccnc2)c1 (stereo not drawn),81.8*,30.9,·,-19.6,1.2,-22.2
CCCC(=O)NCCCCNC(=O)CCC,-3.9,-12.6,-3.1,-7.7,0.1,16.6
Cc1cc(C)n(CCCNC(=O)C(C)(C)Oc2ccc(Cl)cc2)n1,·,-5.6,-0.6,·,·,·
